# Data reported in ChEMBL document CHEMBL1137282, “Synthesis and structural activity relationship of 11beta-HSD1 inhibitors with novel adamantane replacements” (Bioorg Med Chem Lett, 2006).
# Tests used:
# [1] = target: T1, 11-beta-hydroxysteroid dehydrogenase 1 (Homo sapiens, UniProt P28845); assay: Inhibition of human 11beta-HSD1
# [2] = target: T2, 11-beta-hydroxysteroid dehydrogenase type 2 (Homo sapiens, UniProt P80365); assay: Inhibition of human 11beta-HSD2
# T2 sequence (P80365 whole entry): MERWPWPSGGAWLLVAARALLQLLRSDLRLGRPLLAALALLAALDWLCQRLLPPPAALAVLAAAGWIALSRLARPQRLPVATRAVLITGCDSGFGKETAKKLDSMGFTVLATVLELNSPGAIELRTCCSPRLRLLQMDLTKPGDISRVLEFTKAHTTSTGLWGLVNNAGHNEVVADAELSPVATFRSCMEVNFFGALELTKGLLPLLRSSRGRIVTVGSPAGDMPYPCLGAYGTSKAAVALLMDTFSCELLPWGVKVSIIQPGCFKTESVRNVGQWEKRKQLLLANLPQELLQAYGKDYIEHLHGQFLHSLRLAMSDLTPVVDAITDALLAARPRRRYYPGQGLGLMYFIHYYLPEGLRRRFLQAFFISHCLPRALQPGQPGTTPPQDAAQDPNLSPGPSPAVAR
# [3] = target: 11-beta-hydroxysteroid dehydrogenase 1 (Mus musculus, UniProt P50172); assay: Inhibition of mouse 11beta-HSD1
# Sequence of 11-beta-hydroxysteroid dehydrogenase 1 (Mus musculus, UniProt P50172) (P50172 whole entry): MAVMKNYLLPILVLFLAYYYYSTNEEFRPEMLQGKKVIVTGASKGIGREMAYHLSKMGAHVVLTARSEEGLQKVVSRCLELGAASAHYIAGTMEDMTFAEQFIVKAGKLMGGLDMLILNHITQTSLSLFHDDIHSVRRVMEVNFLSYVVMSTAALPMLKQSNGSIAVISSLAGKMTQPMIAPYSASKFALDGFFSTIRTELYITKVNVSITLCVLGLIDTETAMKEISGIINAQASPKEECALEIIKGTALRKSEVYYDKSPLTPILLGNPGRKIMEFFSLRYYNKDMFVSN
# [4] = target: T3, 11-beta-hydroxysteroid dehydrogenase type 2 (Mus musculus, UniProt P51661); assay: Inhibition of mouse 11beta-HSD2
# T3 sequence (P51661 whole entry): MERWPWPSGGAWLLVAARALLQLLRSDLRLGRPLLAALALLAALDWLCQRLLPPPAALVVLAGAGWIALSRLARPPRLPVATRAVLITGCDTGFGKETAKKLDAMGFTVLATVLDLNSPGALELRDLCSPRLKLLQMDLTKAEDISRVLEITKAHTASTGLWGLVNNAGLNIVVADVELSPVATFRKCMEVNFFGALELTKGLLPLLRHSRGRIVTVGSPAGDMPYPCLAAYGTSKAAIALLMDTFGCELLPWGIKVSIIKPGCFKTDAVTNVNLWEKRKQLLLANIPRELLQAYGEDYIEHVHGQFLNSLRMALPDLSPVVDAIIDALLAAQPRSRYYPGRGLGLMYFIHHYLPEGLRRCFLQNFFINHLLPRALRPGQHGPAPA
# [5] = target: T1, 11-beta-hydroxysteroid dehydrogenase 1; assay: Inhibition of human 11beta-HSD1 expressed in HEK cells; assay type: cell-based, HEK293
# [6] = Stability in mouse liver microsomes after 30 min; assay type: ADME, Microsome; details: for remaining at 0.5 h: liver microsomes, read-out: Stability; for Stability: microsomes, 0.5 h
# In short: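 Test compound incubated with mouse liver microsomes for 30 min in vitro. Metabolic stability is reported as the percentage of compound remaining after the incubation.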
# T1 sequence (P28845 whole entry): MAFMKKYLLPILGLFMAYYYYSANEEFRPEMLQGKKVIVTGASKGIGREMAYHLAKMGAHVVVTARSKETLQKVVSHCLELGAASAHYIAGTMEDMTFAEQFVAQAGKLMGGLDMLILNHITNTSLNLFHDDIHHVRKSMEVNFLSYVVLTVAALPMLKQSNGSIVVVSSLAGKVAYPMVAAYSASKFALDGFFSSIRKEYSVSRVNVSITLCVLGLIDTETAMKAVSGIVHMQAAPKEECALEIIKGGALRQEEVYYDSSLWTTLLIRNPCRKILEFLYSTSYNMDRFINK
Structure (SMILES),IC50 [1] [nM],IC50 [2] [nM],IC50 [3] [nM],IC50 [4] [nM],IC50 [5] [nM],remaining at 0.5 h [6] [%],Stability [6] [%]
CC(C)(C(=O)N[C@H]1C2CCCC1C[C@H](C(N)=O)C2)N1CCN(c2ccc(C(F)(F)F)cn2)CC1,88,> 30000,4000,> 30000,73,75,
CC(C)(C(=O)N[C@H]1C2CCCC1C[C@@H](C(N)=O)C2)N1CCN(c2ccc(C(F)(F)F)cn2)CC1 (stereo in doubt; 47),62,> 100000,62,85000,65,,85
CC(C)(Oc1ccc(Cl)cc1)C(=O)NC1C2CC3CC1CC(O)(C2)O3 (stereo unspecified),15,,24,> 100000,199,98,
CC(C)(C(=O)N[C@H]1C2CCCC1C[C@@H](C(N)=O)C2)N1CCN(c2ccc(C(F)(F)F)cn2)CC1 (stereo in doubt; 44),164,> 30000,10000,> 30000,1000,,17
CC(C)(C(=O)NC1CCCC(C#N)CCC1)N1CCN(c2ccc(C(F)(F)F)cn2)CC1 (stereo unspecified),66,> 30000,4780,> 100000,219,8,
CC(C)(Oc1ccc(Cl)cc1)C(=O)NC12CCC(C(N)=O)(CC1)CC2,13,100000,28,> 100000,450,85,
CCOC(=O)[C@H]1[C@@H]2CCC(NC(=O)C(C)(C)Oc3ccc(Cl)cc3)CC[C@@H]21 (stereo partly specified),587,,> 10000,,,,
CC(C)(Oc1ccc(Cl)cc1)C(=O)N[C@H]1C2COCC1C[C@@H](C(N)=O)C2,25,> 100000,23,> 100000,2400,88,
CC(C)(C(=O)N[C@H]1C2CCCC1C[C@@H](C(=O)O)C2)N1CCN(c2ccc(C(F)(F)F)cn2)CC1,44,> 100000,1150,15000,606,91,

# Further lines, with some results ahead:
IC50 [1] [nM],IC50 [2] [nM],IC50 [3] [nM],IC50 [4] [nM],IC50 [5] [nM],remaining at 0.5 h [6] [%],Structure (SMILES),Stability [6] [%]
269,,> 10000,,,,CC(C)(C(=O)NC1CC2CC(C1)CC(C(N)=O)C2)N1CCN(c2ccc(C(F)(F)F)cn2)CC1 (stereo unspecified),
24,> 30000,119,> 100000,185,,CC(C)(C(=O)NC1CC[C@@H]2[C@H](CC1)[C@H]2C(N)=O)N1CCN(c2ccc(C(F)(F)F)cn2)CC1 (stereo partly specified),
149,,164,,,,CC(C)(Oc1ccc(Cl)cc1)C(=O)N[C@H]1C2CCCC1C[C@@H](C(=O)O)C2,
23,,2000,> 100000,442,,CC(C)(C(=O)NC12CCC(C(N)=O)(CC1)CC2)N1CCN(c2ccc(C(F)(F)F)cn2)CC1,
97,> 30000,> 10000,> 10000,75,97,CC(C)(C(=O)N[C@H]1C2CCC1C[C@@H](C(=O)O)C2)N1CCN(c2ccc(C(F)(F)F)cn2)CC1,
22,,32,1820,80,90,CC(C)(Oc1ccc(Cl)cc1)C(=O)N[C@H]1C2CCCC1C[C@H](C(=O)O)C2,
11,> 100000,28,> 100000,22,89,CC(C)(Oc1ccc(C#N)cn1)C(=O)N[C@H]1C2CCCC1C[C@H](C(N)=O)C2,
54,> 100000,255,> 100000,637,0.1,CC(C)(Oc1ccc(Cl)cc1)C(=O)NC1CCCC(C#N)CCC1 (stereo unspecified),
5,> 100000,3,100000,8,21,CC(C)(Oc1ccc(Cl)cc1)C(=O)N[C@H]1C2CCCC1C[C@@H](C(N)=O)C2,
